Bioassay records (PubChem BioAssay)
PKA-R2B act – activates the human PKA-R2B holoenzyme complex | activation, % at 11.4 µM | AID 504700 | 0.079% of 340,000 active | PKA-R2B holoenzyme dissociation, Cy5-IP20 fluorescence polarization; R2B truncated from residue 108, S112A mutant; 0% DMSO only, 100% 113 µM cGMP | P22694+P31323;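 active = activation above a cutoff set at the mean over all compounds plus 3 SD, cut at about 18% in these data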;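 also: higher means more holoenzyme dissociation and a rise in polarization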
DDE Tn7 FP inh – disrupts Tn7 cyclic peptide binding to fibrin D-Dimer-E complex | P02675 | FP displacement of FITC-Tn7 peptide from fibrin DD(E); 0% = median of compound wells per plate | inhibition, % at 8.3 µM | 0.13% of 370,000 active | AID 720508;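 active = inhibition above the mean of compounds falling within the control limits plus 3 SD of them, cut at about 14% in these data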;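 also: 0% = plate median of compound wells and 100% = 10 µM Aha-Tn7 peptide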
Target sequence (P02675 whole entry, looked up): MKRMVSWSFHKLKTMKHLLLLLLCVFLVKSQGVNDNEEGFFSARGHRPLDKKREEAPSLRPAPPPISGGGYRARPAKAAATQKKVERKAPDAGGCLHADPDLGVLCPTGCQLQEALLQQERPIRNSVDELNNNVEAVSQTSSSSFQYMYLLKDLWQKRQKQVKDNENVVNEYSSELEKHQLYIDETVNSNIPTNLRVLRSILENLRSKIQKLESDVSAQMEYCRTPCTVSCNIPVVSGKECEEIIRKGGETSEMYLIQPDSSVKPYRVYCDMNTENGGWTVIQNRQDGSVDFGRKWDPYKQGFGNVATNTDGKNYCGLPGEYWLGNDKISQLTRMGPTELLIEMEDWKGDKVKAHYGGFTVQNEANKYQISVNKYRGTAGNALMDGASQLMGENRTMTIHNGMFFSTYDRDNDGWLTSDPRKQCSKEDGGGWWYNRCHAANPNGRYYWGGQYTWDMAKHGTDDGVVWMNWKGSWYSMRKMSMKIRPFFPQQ
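Assay system: Human clot-derived fibrin DD(E) complex | Buffer or medium: Tris/NaCl/CaCl2 buffer, pH 7.8 | Repeats: One replicate per compound | Benchmarks: Aha-Tn7 high control | Measure: % inhibition scaled between sample-field median and high-control FP | Schedule: 10 min plus 3 h, room temperature | Signal: Fluorescence polarization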
PKA-R1A act – activators of PKA-R1A complex | 0.083% of 340,000 active | P00514+P68181 | PKA-R1A dissociation, Cy5-IP20 fluorescence polarization; scaled: DMSO 0%, 113 µM cGMP 100% | activation, % at 11.4 µM | AID 504707;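 active = percent activation above the mean of all tested compounds plus 3 SD, cut at about 19% in these data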;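 also: higher means more PKAc released from R1A so a rise in polarization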
Neddylation inh – inhibitors of human cullin neddylation. P61081+Q13564. TR-FRET cullin neddylation, biochemical. inhibition, % at 25 µM. 0.58% of 360,000 active. AID 651699; in the data active = inhibition above about 36%
Tn6 DDE FP – disrupts Tn6 cyclic peptide binding to fibrin D-Dimer-E complex | Fibrin DD(E) TRITC-Tn6 fluorescence polarization displacement | inhibition, % at 8.3 µM | 0.21% of 370,000 active | AID 720509;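 active = inhibition above a per-campaign cutoff: mean of compounds within control limits plus 3 SD, cut at about 15% in these data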;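 also: 0% = median of all compound wells on the plate and 100% = blocking peptide control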
Neddyl inh conf – confirmation of human cullin neddylation inhibitors | shares compounds with Neddylation inh | TR-FRET cullin neddylation biochemical assay | calls only at 25 µM | 13% of 1,800 active; in the data active = inhibition above about 40%;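 also: neddylation substrate is the cullin 1 ring ligase complex with SKP2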
* marks the source's active call; other numbers are inactive results; i = inactive; nt = no result shown; + = active, no number. Shown are actives, neighbours in structure and some others; about 1% of the full set was active somewhere.

SMILES	PKA-R2B act	DDE Tn7 FP inh	PKA-R1A act	Neddylation inh	Tn6 DDE FP	Neddyl inh conf
Cc1ccc(CN2CCCCC(NC(=O)Cc3cccs3)C2=O)cc1 (stereo unspecified)	nt	3.5	nt	nt	-3.1	nt
O=C(Nc1ccccc1C(F)(F)F)OC1CC2CC1[C@H]1CCCCN1C2 (stereo partly specified)	nt	1.1	nt	nt	-2.5	nt
Cc1ccc(NS(=O)(=O)c2cccs2)nc1	-4.9	-4.0	1.1	40.6*	-1.7	i
CC(=O)N1N=C2/C(=C/c3ccccc3)CCCC2C1c1ccccc1 (stereo unspecified)	-4.4	4.0	-14.2	46.8*	-6.3	nt
CCOC(=O)C1=CN(Cc2ccco2)S(=O)(=O)N(C)C1c1ccc(C(F)(F)F)cc1 (stereo unspecified)	-4.1	0.2	2.7	-3.3	-5.7	nt
N/C(=N\N=Cc1ccc2c(c1)OCO2)NN=Cc1ccc2c(c1)OCO2	-4.0	1.5	-4.3	41.5*	4.5	nt
O=Cc1ccc(-c2cccs2)s1	-8.0	-5.8	16.2	nt	-1.7	nt
O=C(O)c1cccc(N/N=C/c2sc(N3CCOCC3)nc2-c2ccccc2)c1	2.8	-3.9	0.0	41.0*	2.0	nt
Cc1cc(N2CCOCC2)n2cc(-c3ccccc3)nc2n1	-7.9	0.3	8.4	10.5	-2.0	nt
O=C(c1ccccc1OCc1ccccc1)N(Cc1ccccn1)CC1CCCO1 (stereo unspecified)	nt	0.4	nt	nt	2.0	nt
CCOC(=O)CC[C@H](NC(=O)[C@@H]1CC=C[C@@H]2CCN(Cc3ccc(Cl)cc3)C(=O)[C@@H]21)C(=O)OCC	nt	7.9	nt	nt	-1.8	nt
O=C(NCc1nnnn1-c1ccc(Cl)cc1)C1CC(=O)N(c2ccc(F)cc2)C1 (stereo unspecified)	-0.1	2.3	-2.8	-0.2	-9.6	nt
COc1cc(/C=N/NC(=O)c2nnn(-c3nonc3N)c2C(C)C)ccc1OCc1ccccc1	-4.0	-7.4	-2.3	42.6*	-4.7	i
COc1ccc(NC(=O)NNC(=O)c2ccc3ccccc3c2O)c(OC)c1	-13.7	-8.7	-11.7	43.9*	-2.1	i
Cc1nnc(N2C(=O)C(O)=C(C(=O)c3ccco3)C2c2ccc(F)cc2)s1 (stereo unspecified)	-10.4	3.5	-2.1	-8.0	1.4	nt
COc1ccc(OC)c(S(=O)(=O)N2CCCCC2C(=O)N2CCCN(C)CC2)c1 (stereo unspecified)	nt	-8.9	nt	nt	-2.3	nt
CC(C)c1nc2oc3c(=O)[nH]cnc3c2c2c1CCC2	-11.3	-2.2	-12.4	41.1*	-2.6	i
COc1ccc(-c2cc(NC(=O)Cc3c[nH]c4ccccc34)ccc2Nc2cccnc2)cc1F	nt	-1.0	nt	nt	4.0	nt
CC(NC(=O)C1=CC=CN2CCS(=O)(=O)N=C12)c1ccc(Cl)cc1Cl (stereo unspecified)	-1.6	3.0	7.0	55.2*	6.0	nt
COc1cccc(N2CCN(c3ncnc4c3[nH]c3ccc(F)cc34)CC2C)c1 (stereo unspecified)	-8.9	-1.8	-5.2	39.4*	-10.7	nt
CCN(CC)CCNC(=O)c1cn(CC)c2cc(N3CCN(C)CC3)c(F)cc2c1=O	-14.5	2.1	-14.7	47.0*	-1.9	nt
COc1ccccc1N=c1oc2cc(O)ccc2cc1C(N)=O	3.0	0.9	-4.2	nt	2.8	nt
CCC(=O)Nc1c(-c2ccc(C)cc2)nc2ccc(C)cn12	2.1	-3.6	-1.9	47.4*	6.6	i
C=CCn1c(SCC(=O)O)nnc1-c1ccco1	nt	4.0	nt	nt	7.3	nt
Cc1[nH]c2ccccc2c1CC(=O)Nc1ccc(Nc2cccnc2)c(-c2ccc(Oc3ccccc3)cc2)c1	nt	-5.3	nt	nt	-3.0	nt
SMILES	PKA-R2B act	DDE Tn7 FP inh	PKA-R1A act	Neddylation inh	Tn6 DDE FP	Neddyl inh conf
COCCn1c(C)cc(/C=C(\C#N)C(=O)OCC(=O)Nc2ccc(S(N)(=O)=O)cc2)c1C	5.0	0.3	-3.9	40.0*	-4.7	+
COCc1cc(C)nc(NC2CC(C)(C)NC(C)(C)C2)c1C#N	7.1	-4.9	-4.1	40.9*	4.1	+
O=C(N/N=C/c1ccc(N2CCOCC2)s1)c1ccc(NS(=O)(=O)c2cccs2)cc1	-5.6	-3.7	-2.5	49.9*	-6.8	+
COc1ccc2ccccc2c1-c1c(C(=O)c2ccc(Br)cc2)[nH]c(N)c1C(=O)NC1CCCCC1	nt	-1.5	nt	nt	1.1	nt
COc1cc(/C=C/C(=O)OCC(=O)Nc2cc(S(=O)(=O)N3CCCCC3)ccc2C)ccc1O	-14.5	4.2	-6.4	41.0*	1.0	i
Cc1ccc(C(=O)C2CCN(CC(=O)N3CCCC3)CC2)cc1	nt	2.6	nt	nt	-1.8	nt
COC(=O)c1cc2c(c3c4cc(F)ccc4n(S(=O)(=O)c4ccc(OC)cc4)c13)C(=O)N(Cc1ccccc1OC)C2	nt	9.9	nt	nt	3.2	nt
Cc1ccc(NC(=O)c2ccc(OC(=S)N3CCOCC3)cc2)cc1	10.8	5.9	-15.5	40.3*	2.7	i
CCCOc1ccc(C(=O)NC(=S)N2CCN(c3cc4c(cc3F)c(=O)c(C(=O)O)cn4CC)CC2)cc1	2.4	2.9	5.1	40.3*	7.2	i
CC(=Nc1ccc(Cl)cc1N)c1c(O)cc(C)oc1=O	nt	5.2	nt	nt	-2.5	nt
COc1ccc(-c2cc(C(=O)NN=Cc3ccccc3[N+](=O)[O-])[nH]n2)cc1	nt	2.9	nt	nt	-1.1	nt
Nc1ccc(C(=O)N/N=C/c2sc(N3CCOCC3)nc2-c2ccccc2)cc1	4.4	-7.3	-8.1	48.2*	0.2	i
Cc1c(OCc2ccc(C(=O)O)o2)ccc2c3c(c(=O)oc12)CCC3	-7.7	2.4	-9.7	51.3*	-6.8	i
CCOC(=O)Cc1csc(NC(=O)/C=C/c2ccc(Cl)cc2)n1	-3.0	-0.1	8.9	37.7*	-2.9	i
CC(=O)Nc1cccc(-c2cc(NC=O)c3ncc(-c4ccc(C(C)=O)cc4)n3c2)c1	nt	3.3	nt	41.6*	-13.7	i
O=C(OC12CCCN(C1)/C(=C/c1cccnc1)C2)c1cccc(F)c1 (stereo unspecified)	nt	-3.3	nt	nt	-3.4	nt
COc1cc2c(cc1NC(=O)CSc1nnc(-c3ccccc3C)n1Cc1ccco1)oc1ccccc12	nt	1.4	nt	nt	0.1	nt
CCN(CC)C(=O)CC[C@H]1CC[C@]2(CCCN(Cc3ccncc3)C2)O1	nt	1.6	nt	nt	8.7	nt
CC(c1ccccc1)n1cc(C(=O)NCCCN2CCCC2)nn1 (stereo unspecified)	nt	-9.2	nt	nt	0.9	nt
CCN(CC)S(=O)(=O)c1ccc(Cl)c(NC(=O)COC(=O)/C=C/c2ccc(O)c(OC)c2)c1	10.4	8.1	2.9	39.7*	-7.4	i
